# In the library only some 5.4% were active in any assay of this set; here they are far more common.
# aSyn 5UTR inh: MLPCN primary screen, SNCA 5' untranslated region; alpha-synuclein 5'UTR reporter, inhibitor activity; 0.82% of 300,000 active; inhibition, % (tested at 7.5 µM); in the data active means inhibition above about 60%;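 further: H4 neuroglioblastoma cells stably carrying SNCA 5'UTR luciferase fusion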
# SKKanGAS inh: blocks kanamycin growth of S. pyogenes SKKanGAS strain; BacTiter-Glo, 6 h; inhibition, % at 7.5 µM; 1.3% of 300,000 active;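 active means mean replicate score, as percent of positive control median, at least 50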;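 further: strain carries kanamycin resistance gene driven by streptokinase promoter and grows in 40 µg/ml kanamycin; loss of luminescence reflects streptokinase promoter inhibition or plain growth inhibition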
# Mdm2-MdmX inh: disrupts the human Mdm2-MdmX interaction | inhibition, % at 8 µM | 3% of 330,000 active | SaOS-2 split-luciferase Mdm2/MdmX complementation, luminescence | AID 485346;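 active means inhibition of at least 50% at 8 µM in the primary screen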
# Target sequence (O15151 whole entry, looked up): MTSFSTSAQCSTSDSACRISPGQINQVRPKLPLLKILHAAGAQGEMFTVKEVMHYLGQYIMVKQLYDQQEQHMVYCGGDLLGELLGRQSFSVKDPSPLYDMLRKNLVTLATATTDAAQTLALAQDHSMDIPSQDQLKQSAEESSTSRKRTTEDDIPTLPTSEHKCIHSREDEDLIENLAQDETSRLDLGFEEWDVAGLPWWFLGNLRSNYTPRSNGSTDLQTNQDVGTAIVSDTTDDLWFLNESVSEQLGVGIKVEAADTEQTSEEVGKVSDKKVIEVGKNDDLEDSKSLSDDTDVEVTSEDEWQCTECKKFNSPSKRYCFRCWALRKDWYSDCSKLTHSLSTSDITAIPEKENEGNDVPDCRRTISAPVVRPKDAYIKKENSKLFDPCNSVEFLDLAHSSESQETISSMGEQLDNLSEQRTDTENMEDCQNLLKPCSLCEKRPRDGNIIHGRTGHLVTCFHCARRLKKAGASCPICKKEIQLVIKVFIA
# Target sequence (Q00987 whole entry, looked up): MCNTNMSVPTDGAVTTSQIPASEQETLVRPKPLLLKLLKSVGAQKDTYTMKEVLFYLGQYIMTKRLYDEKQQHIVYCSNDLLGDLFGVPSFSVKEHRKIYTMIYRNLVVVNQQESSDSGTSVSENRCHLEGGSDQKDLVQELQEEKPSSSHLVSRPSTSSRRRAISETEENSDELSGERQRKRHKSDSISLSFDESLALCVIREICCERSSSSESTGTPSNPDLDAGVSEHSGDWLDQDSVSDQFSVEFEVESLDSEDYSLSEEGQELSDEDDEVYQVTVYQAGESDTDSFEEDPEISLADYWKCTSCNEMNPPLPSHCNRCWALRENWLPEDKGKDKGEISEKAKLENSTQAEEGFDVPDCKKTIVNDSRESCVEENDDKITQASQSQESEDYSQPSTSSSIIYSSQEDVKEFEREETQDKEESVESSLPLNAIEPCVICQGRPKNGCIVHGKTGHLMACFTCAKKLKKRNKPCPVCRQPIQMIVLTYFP
# T cruzi inh: blocks replication of Trypanosoma cruzi; T. cruzi beta-gal in NIH3T3, luminescence, 90 h; inhibition, % (test concentration not listed); 1.4% of 300,000 active; AID 1885;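 active means mean inhibition across valid replicates above about 55%, limit read from the data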;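 further: signal also drops with host cell toxicity which is not excluded here; higher percent means less beta-gal luminescence so fewer parasites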
#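 System: NIH/3T3 fibroblasts plus reporter T. cruzi. Medium: DMEM plus 2% FBS. Probe or stimulus: 5000 reporter trypomastigotes per well. Compound: single 50 nL compound addition per well in DMSO. Incubation: co-culture of at least 90 h after 3 h attachment. Detection: GalScreen β-gal luminescence, detergent lysis, 60 min. Evaluation: parasite load inhibition, %.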
# CSC inhib: cancer stem cell inhibition | cancer stem cell-like cells viability, luminescence | inhibition, % at 7.5 µM | 1.1% of 300,000 active; in the data active means inhibition above about 75%; tested in HMLE shEcad cells
# Mdm2 MdmX conf: human Mdm2/MdmX binding inhibition, confirmed | shares compounds with Mdm2-MdmX inh | luminescent assay | inhibition, % at 8 µM | 55% of 10,000 active | AID 489028; in the data active means inhibition above about 40%
# Full FLuc ctr: full-length luciferase inhibition in Mdm2/MdmX counter-screen; shares compounds with Mdm2-MdmX inh; SaOS-2 full-length luciferase counterscreen, luminescence; inhibition, % at 8 µM; 77% of 6,200 active;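 active means mean inhibition at 8 µM reaching about 37%, which flags the compound as non-specific, limit read from the data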;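 further: p53-null SaOS-2 cells with luciferase driven by a doxycycline-inducible promoter; compound on cells about two nights before reading with doxycycline added after day one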
# Hits are given with their value; 0 = inactive; ? = inconclusive; - = no result given.
SMILES,aSyn 5UTR inh,SKKanGAS inh,Mdm2-MdmX inh,T cruzi inh,CSC inhib,Mdm2 MdmX conf,Full FLuc ctr
O=C(CN1C(=O)/C(=C\c2cccc(Br)c2)Oc2ccccc21)NCCCN1CCOCC1,0,0,63,0,0,0,-
CC1(C)CC[C@]2(C(=O)O)CC[C@]3(C)C(=CC[C@@H]4[C@@]5(C)CC[C@H](O[C@@H]6O[C@H](C(=O)O)[C@@H](O)[C@H](O[C@@H]7OC[C@H](O)[C@H](O)[C@H]7O)[C@H]6O)C(C)(C)[C@@H]5CC[C@]43C)[C@@H]2C1,-,-,79.2,-,99.3,0,44.2
O=S(=O)(NCc1cccnc1)c1ccccc1,0,0,0,0,0,-,-
Cc1cc(NCCCn2ccnc2)n2ncc(-c3ccc(Cl)cc3)c2n1,?,0,60,0,0,86,52
O=C(O)c1ccc(Cn2cc(/C=C\[N+](=O)[O-])c3ccccc32)o1,0,0,0,0,0,-,-
Cc1cc(C(=O)Nc2cccc(C(=O)O)c2)c(C)o1,0,0,0,0,0,-,-
COc1ccc(C2=Nn3c(nnc3C3CCCCC3)SC2)cc1OC,0,0,0,0,0,-,-
COc1ccc(/C=C2/NC(=O)N(Cc3ccccc3F)C2=O)cc1OC,0,0,85.0,0,0,0,-
O=C(Cc1cccs1)NC1(C(=O)NC2CCCC2)CCCCC1,0,0,0,0,0,-,-
COc1ccc2[nH]c(=O)c(CN(Cc3cccs3)S(=O)(=O)c3cccc4nsnc34)cc2c1,76,0,75,0,-,76,45
Cc1ccc(N(CC(=O)N2CCN(Cc3ccccc3)CC2)S(C)(=O)=O)cc1C,0,0,0,0,0,-,-
O=C(Nc1nc(-c2ccccn2)cs1)c1cccc(S(=O)(=O)N2CCOCC2)c1,-,-,77,-,0,79,0
O=C(C1CCC1)N1CCC(O)(c2cccc(F)c2)CC1,0,0,0,0,0,-,-
Cc1cc(C)c(S(=O)(=O)N2CCCCC2CCNC(=O)C(=O)NC2CC2)c(C)c1 (stereo unspecified),0,0,91.8,0,0,94.5,0
COc1ccccc1NC(=O)CSc1nnnn1-c1ccc(F)cc1,0,0,0,0,0,-,-
CC(C)=CCC/C(C)=C/CNC(=O)C[C@H]1C[C@H](C(=O)N2CCCCC2)[C@@]2(C)c3[nH]c4cc(CCC(=O)N(C)C)ccc4c3CCN2C1=O,-,-,0,-,-,-,-
Cc1ccc(-c2nn3c(C)nnc3c3ccccc23)cc1S(=O)(=O)NCc1ccccc1,0,0,0,0,0,-,-
Cc1sc2c(c1C)c(=O)n(-c1ccc(Cl)cc1)c(=O)n2Cc1cc(=O)n2ccccc2n1,0,0,0,0,0,-,-
COCCn1c(C)cc(C(=O)CSc2nc3ccccc3o2)c1C,0,0,0,0,0,-,-
COc1ccccc1CN(C)C(=O)c1cc(-c2cc(OC)c(OC)c(OC)c2)nc2ccccc12,0,0,78,0,0,77,50
CC(C)(C)N1C(=O)[C@H]2[C@@H](c3ccc(Br)cc3)N3C(=O)N(c4cccc(Cl)c4)C(=O)[C@@]3(Cc3ccccc3)[C@H]2C1=O,0,0,0,0,0,-,-
Cn1nnnc1Sc1ncnc2scc(-c3cccc(Br)c3)c12,-,-,95.7,-,88.7,100.2,48.8
COc1ccc(NC(=O)Nc2nc3ccccc3s2)cc1,0,0,0,0,0,-,-
COc1ccccc1CNC(=O)CCc1c(C)nc2cc(-c3ccccc3OC)nn2c1C,0,0,0,0,0,-,-
COc1ccc2cc3c(N)nn(C(=O)Cc4ccc(Cl)cc4)c3nc2c1,0,0,73.3,0,0,59.5,47.8
SMILES,aSyn 5UTR inh,SKKanGAS inh,Mdm2-MdmX inh,T cruzi inh,CSC inhib,Mdm2 MdmX conf,Full FLuc ctr
COc1ccc(-c2sc3ccccc3c2-c2ccc(OCCN(C)C)cc2)cc1,-,-,100,-,142,49,0
O=C(NCCc1nnc2ccc(NCc3ccc(F)cc3)nn12)c1ccccc1,0,0,0,0,0,-,-
CCOC(=O)c1nc(Nc2ccc(N3CCC(C)CC3)cc2)c2ccccc2n1,0,0,0,0,0,-,-
Cc1cc(OCC(=O)Nc2ccc3oc(=O)ccc3c2)ccc1Cl,0,0,0,0,0,-,-
COc1cc(/C=C2\SC(=Nc3ccccc3OC)NC2=O)ccc1O,0,0,0,0,0,-,-
COc1ccccc1CNC(=O)CNC(=O)c1sc2ccccc2c1Cl,0,0,0,0,0,-,-
COc1ccc([N+](=O)[O-])cc1COc1ccc2c(-c3ccccc3)cc(=O)oc2c1,0,0,51.5,0,0,0,-
Cc1ccc(OCCCC(=O)NNC(=O)c2ccccn2)cc1,-,-,52.4,-,0,43.5,44.8
CN1CCC(N(C)S(=O)(=O)c2ccc(NC(=O)COc3ccc(Cl)cc3)cc2)CC1,-,-,0,-,-,-,-
Clc1ccccc1OCCn1nnc2ccccc21,0,0,0,0,0,-,-
O=[N+]([O-])c1ccc(/C=N/NC(=S)Nc2ccc(Cl)cc2Cl)s1,0,76.7,62.9,56.1,123.7,69.8,52.5
Cn1nnnc1Sc1ncnc2scc(-c3cccc(S(C)(=O)=O)c3)c12,-,-,83.8,-,0,70.3,0
CCOc1cc(C(c2c(C)[nH][nH]c2=O)c2c(C)[nH][nH]c2=O)cc(Br)c1OC,0,0,0,0,0,-,-
COc1ccc(/C=N/NC(=O)CSCC(=O)Nc2ccccc2)cc1,0,0,0,0,0,-,-
COc1ccc(C(=O)NC2CCCc3ccccc32)cc1[N+](=O)[O-] (stereo unspecified),0,0,67,0,0,58,53
Nc1cc(C(=O)OCC(=O)NNC(=O)c2cccs2)ccc1Cl,0,0,0,0,0,-,-
C[C@@H]1CN([C@@H](C)CO)C(=O)Cc2cc(NC(=O)Nc3ccc(C(F)(F)F)cc3)ccc2O[C@@H]1CN(C)S(=O)(=O)c1ccc(Cl)cc1,-,-,94,-,132,53,38
O=C(Cn1ncc(Cl)c(Cl)c1=O)NC(=O)NC1CCCCC1,-,-,100.2,-,?,96.7,50.0
Cc1ccc(C)c(C(=O)Cn2ncc(Cl)c(Cl)c2=O)c1,0,0,96.6,0,0,84.2,0
O=C(COc1coc(CN2CCCc3ccccc32)cc1=O)Nc1cccc([N+](=O)[O-])c1,0,0,0,0,0,-,-
CCN(CC)S(=O)(=O)c1ccc(S(=O)(=O)N2CCC(C(=O)NC3CCN(Cc4ccccc4)CC3)CC2)cc1,0,0,70,0,0,0,-
CCn1c2ccccc2c2cc(NC(=O)CSc3nnc(-c4cccc(Cl)c4)o3)ccc21,0,0,52,0,0,0,-
CC(NCC(O)COC1CCC(C(C)(C)C)CC1)c1ccccc1 (stereo unspecified),0,0,55,75,-,0,77
CC(OC(=O)c1ccc(-n2cnnn2)cc1)C(=O)Nc1ccc(F)c(F)c1F (stereo unspecified),-,-,0,-,0,-,-
Cc1cc(Cl)ccc1NC(=O)CCC(=O)N/N=C/c1cc([N+](=O)[O-])ccc1O,0,0,61.8,0,0,0,-
Cn1nnnc1Sc1ncnc2scc(-c3ccc4c(c3)OCO4)c12,-,-,71,-,-,0,-
COc1ccc(OC)c(-c2cc(C(=O)Nc3ccc(F)cc3F)no2)c1,0,0,58.5,0,0,0,-

# Screens as filed in PubChem BioAssay.
